In publication PMC4814157 (ACS chemical biology, 2011):
Changes are numbered by the printed parent chain. “Also recorded” adds a separate entry of the source.

Columns and labels:
Scp1 [1] = target: T1, Scp1 (Homo sapiens, UniProt Q9GZU7); experiment: Concentration-response assay of rabeprazole analogues on Scp1; format: biochemical
T1 sequence (Q9GZU7 77-256): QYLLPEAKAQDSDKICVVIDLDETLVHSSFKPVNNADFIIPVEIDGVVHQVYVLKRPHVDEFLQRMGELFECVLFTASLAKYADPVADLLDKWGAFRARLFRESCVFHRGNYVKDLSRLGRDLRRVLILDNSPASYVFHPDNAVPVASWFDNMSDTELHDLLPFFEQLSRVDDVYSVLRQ

Scp1 K157A mutant = target: T2, Scp1 K157A mutant (Homo sapiens, UniProt Q9GZU7, K157A); experiment: pNPP assay, Scp1 K157A mutant; format: biochemical
T2 sequence (Q9GZU7 77-256 K157A): T1 sequence (Q9GZU7 77-256) with K81A
Summary of the method: (§1)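 Point mutants of human Scp1 (residues 77–256; E. coli BL21(DE3), Ni-NTA purified), 50 ng each. Each was preincubated with inhibitor 10 min at RT in pH 5.5 Tris-acetate buffer with 10 mM MgCl2, 0.02% Triton X-100, 1% DMSO. pNPP near Km was added and hydrolysis ran 10–15 min at 37 °C. Reactions were quenched with 0.25 N NaOH and read at 410 nm. IC50 was fitted from concentration–response curves (0–100 µM inhibitor).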

S. pombe Fcp1 = target: T3, S. pombe Fcp1 (Schizosaccharomyces pombe, UniProt Q9P376); experiment: pNPP assay, concentration-response on Fcp1; format: biochemical; conditions: up to 0.1 mM rabeprazole, substrate comparable to Km
T3 sequence (Q9P376 148-641): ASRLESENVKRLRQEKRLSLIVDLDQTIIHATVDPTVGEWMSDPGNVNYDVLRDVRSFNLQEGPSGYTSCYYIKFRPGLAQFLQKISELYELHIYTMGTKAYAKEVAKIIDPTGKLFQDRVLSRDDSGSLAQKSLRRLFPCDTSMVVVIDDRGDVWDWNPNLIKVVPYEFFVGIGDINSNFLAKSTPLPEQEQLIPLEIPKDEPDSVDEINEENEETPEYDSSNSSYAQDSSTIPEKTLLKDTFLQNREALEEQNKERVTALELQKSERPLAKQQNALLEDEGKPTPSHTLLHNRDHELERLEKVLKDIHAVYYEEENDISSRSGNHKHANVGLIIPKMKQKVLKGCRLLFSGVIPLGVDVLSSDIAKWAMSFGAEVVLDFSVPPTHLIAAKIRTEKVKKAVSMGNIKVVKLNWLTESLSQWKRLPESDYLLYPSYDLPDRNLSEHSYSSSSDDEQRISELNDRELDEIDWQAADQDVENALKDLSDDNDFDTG

[2] = target: T4, bacteriophage λ Ser/Thr phosphoprotein phosphatase (λPPase) (Escherichia phage lambda, UniProt P03772); experiment: Inhibition of λPPase; format: biochemical; conditions: up to 1 mM concentration (data not shown)
T4 sequence (P03772 1-221): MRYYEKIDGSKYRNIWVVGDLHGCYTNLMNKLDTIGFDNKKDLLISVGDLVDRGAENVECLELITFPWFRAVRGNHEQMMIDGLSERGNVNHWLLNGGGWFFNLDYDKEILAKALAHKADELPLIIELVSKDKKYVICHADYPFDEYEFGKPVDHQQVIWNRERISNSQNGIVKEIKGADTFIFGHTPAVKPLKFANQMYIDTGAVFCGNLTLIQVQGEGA

human Dullard = target: T5, human Dullard (Homo sapiens, UniProt O95476); experiment: pNPP assay, concentration-response on Dullard; format: biochemical; conditions: up to 0.1 mM rabeprazole, substrate comparable to Km
T5 sequence (O95476 46-244): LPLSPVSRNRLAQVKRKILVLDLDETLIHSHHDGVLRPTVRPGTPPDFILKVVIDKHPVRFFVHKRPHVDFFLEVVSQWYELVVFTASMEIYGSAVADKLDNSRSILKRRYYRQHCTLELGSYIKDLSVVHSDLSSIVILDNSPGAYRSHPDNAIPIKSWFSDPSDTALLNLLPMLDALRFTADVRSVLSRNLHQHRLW

[3] = system: Scp1 Tyr158 to Ala mutant; experiment: pNPP assay, Scp1 Tyr158 to Ala mutant; format: biochemical, human
Summary of the method: as §1

Scp1 [4] = target: T1, Scp1; experiment: pNPP assay of Scp1 phosphatase activity; format: biochemical
Scp1 [5] = target: T1, Scp1; experiment: Malachite green assay with CTD-derived phosphorylated peptide; format: biochemical
Summary of the method: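 Human Scp1 (residues 77–256, E. coli BL21(DE3)-expressed, Ni-NTA purified), 5 ng, acting on a 17-mer Ser5-phosphorylated CTD peptide. Reaction ran 3 min at 37 °C, was quenched with malachite green reagent, and read at 620 nm. IC50 used substrate near Km with 0–100 µM inhibitor. Km came from peptide at 0.01–0.4 mM; Ki from peptide titrations without and with inhibitor.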

Scp1 F106E mutant = experiment: pNPP assay, Scp1 F106E mutant; format: biochemical, human
Summary of the method: as §1

Scp1 L155A mutant = target: T6, Scp1 L155A mutant (Homo sapiens, UniProt Q9GZU7, L155A); experiment: pNPP assay, Scp1 L155A mutant; format: biochemical
T6 sequence (Q9GZU7 77-256 L155A): T1 sequence (Q9GZU7 77-256) with L79A
Summary of the method: as §1

Scp1 V127A mutant = target: T7, Scp1 V127A mutant (Homo sapiens, UniProt Q9GZU7, V127A); experiment: pNPP assay, Scp1 V127A mutant; format: biochemical
T7 sequence (Q9GZU7 77-256 V127A): T1 sequence (Q9GZU7 77-256) with V51A
Summary of the method: as §1

Scp1 [6] = target: T1, Scp1; experiment: Differential scanning fluorimetry, thermal stability of Scp1; format: binding; conditions: 20 µM protein, 100 µM rabeprazole; 57.8 °C in absence of compound

In the case of `COCCCOc1ccnc(CS(=O)(=O)c2nc3ccccc3[nH]2)c1C` [Rabeprazole sulfone], the “inhibition of Scp1” value (Scp1 [1]) is reported as “did not show any inhibition”.
With `COCCCOc1ccnc(C[S+]([O-])c2nc3ccccc3[nH]2)c1C` (stereo not drawn) [rabeprazole] the “change of IC50 versus wildtype Scp1” value (Scp1 K157A mutant) was “moderately increased IC50”, the “inhibition of Fcp1” value (S. pombe Fcp1) was “no inhibition” and the “inhibition of λPPase” value [2] was “no inhibition”. For the same compound, the “inhibition of Dullard” value (human Dullard) was “no inhibition”, the “loss of inhibition versus wildtype Scp1” value [3] was “at least 10 fold” and the IC50 (Scp1 [4]) was 4 ± 0.7 µM. The mechanism of inhibition (Scp1 [4]; against pNPP) was “mixed inhibitor”, the “Ki′” value (Scp1 [4]; pNPP as the substrate, steady-state kinetics) was 10 ± 2 µM and the IC50 (Scp1 [5]) was 9 ± 3 µM. The Ki (Scp1 [5]) was 5 ± 1 µM, the mechanism of inhibition (Scp1 [5]; CTD-derived phosphorylated peptide as the substrate) was “competitive inhibitor” and the “increase of IC50 versus wildtype Scp1” value (Scp1 F106E mutant) was “at least 10 fold”. For the same compound, the “change of IC50 versus wildtype Scp1” value (Scp1 L155A mutant) was “moderately increased IC50”, the “change of IC50 versus wildtype Scp1” value (Scp1 V127A mutant) was “moderately increased IC50” and the “melting temperature of Scp1 in the presence of the compound” value (Scp1 [6]) was 59.1 °C.
For `COCCCOc1cc[n+]([O-])c(C[S+]([O-])c2nc3ccccc3[nH]2)c1C` (stereo not drawn) [Rabeprazole N-oxide], the “inhibition of Scp1” value (Scp1 [1]) was “no inhibition”.
`Cc1c(OCC(F)(F)F)ccnc1C[S+]([O-])c1nc2ccccc2[nH]1` (stereo not drawn) [lansoprazole] was tested, and the “inhibition of Scp1” value (Scp1 [1]) was “no inhibition; also recorded: does not inhibit”.
